ChEMBL document CHEMBL1629614, “Inhibition of methionyl-tRNA synthetase by REP8839 and effects of resistance mutations on enzyme activity” (Antimicrob Agents Chemother, 2009)

Tests used:
[1] = compound: C=C(F)c1sc(CNCCCNc2cc(=O)c3ccccc3[nH]2)c(C)c1Br; test: Activity of streptococcus aureus MetRS G223C mutant by scintillation proximity assay in presence of tRNA; conditions: Staphylococcus aureus
[2] = compound: C=C(F)c1sc(CNCCCNc2cc(=O)c3ccccc3[nH]2)c(C)c1Br; test: Activity of Staphylococcus aureus MetRS G223C mutant by ATP:PPi exchange assay in presence of ATP
How it was run: (§1)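 Purified S. aureus MetRS (wild type or mutant; E. coli-expressed, ammonium sulfate cut, anion exchange) at 30 nM. ATP:PPi exchange at 30°C in 100 mM Tris-HCl pH 8.0, 5–10 mM Mg acetate, 80 mM KCl, 2.5 mM DTT, [32P]PPi plus cold PPi equal to ATP. Quenched with EDTA over 1–10 min, PEI-cellulose TLC, phosphorimager. Initial velocities versus varied ATP or methionine fit to Michaelis-Menten.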

[3] = compound: C=C(F)c1sc(CNCCCNc2cc(=O)c3ccccc3[nH]2)c(C)c1Br; test: Ratio of Kcat to Km for Staphylococcus aureus MetRS G223C mutant in presence of tRNA
How it was run: (§2)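 Purified recombinant S. aureus MetRS was assayed by tRNA aminoacylation at 30°C for 1 to 7.5 min to obtain initial rates. Buffer was Tris pH 8.0 with Mg acetate, 2.5 mM ATP, KCl, DTT, BSA, [3H]methionine and crude E. coli tRNA. Reactions were EDTA-stopped, and charged tRNA was read by scintillation proximity with polylysine beads at pH 2.0.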

[4] = compound: C=C(F)c1sc(CNCCCNc2cc(=O)c3ccccc3[nH]2)c(C)c1Br; test: Activity of Staphylococcus aureus MetRS G223C mutant by ATP:PPi exchange assay in presence of methionine; how it was run: as §1
[5] = compound: C=C(F)c1sc(CNCCCNc2cc(=O)c3ccccc3[nH]2)c(C)c1Br; test: Ratio of Kcat to Km for Staphylococcus aureus MetRS G223C mutant in presence of methionine
How it was run: (§3)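 Purified recombinant S. aureus MetRS (30 nM) was assayed by ATP:PPi exchange at 30°C in Tris pH 8.0 with Mg acetate, KCl and DTT. [32P]PPi was matched to ATP, and ATP or methionine was varied. Time points from 1 to 10 min were quenched with EDTA, separated by PEI-cellulose TLC and read by phosphorimager. Initial rates were fitted to Michaelis-Menten.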

[6] = compound: C=C(F)c1sc(CNCCCNc2cc(=O)c3ccccc3[nH]2)c(C)c1Br; test: Ratio of Kcat to Km for Staphylococcus aureus MetRS G223C mutant in presence of ATP; how it was run: as §3
[7] = compound: C=C(F)c1sc(CNCCCNc2cc(=O)c3ccccc3[nH]2)c(C)c1Br; test: Activity of Staphylococcus aureus MetRS V108M mutant by ATP:PPi exchange assay in presence of ATP; how it was run: as §1
[8] = compound: C=C(F)c1sc(CNCCCNc2cc(=O)c3ccccc3[nH]2)c(C)c1Br; test: Activity of streptococcus aureus MetRS V108M mutant by scintillation proximity assay in presence of tRNA; conditions: Staphylococcus aureus
[9] = compound: C=C(F)c1sc(CNCCCNc2cc(=O)c3ccccc3[nH]2)c(C)c1Br; test: Activity of Staphylococcus aureus MetRS V108M mutant by ATP:PPi exchange assay in presence of methionine; how it was run: as §1
[10] = compound: C=C(F)c1sc(CNCCCNc2cc(=O)c3ccccc3[nH]2)c(C)c1Br; test: Ratio of Kcat to Km for Staphylococcus aureus MetRS V108M mutant in presence of tRNA; how it was run: as §2
[11] = compound: C=C(F)c1sc(CNCCCNc2cc(=O)c3ccccc3[nH]2)c(C)c1Br; test: Ratio of Kcat to Km for Staphylococcus aureus MetRS V108M mutant in presence of methionine; how it was run: as §3
[12] = compound: C=C(F)c1sc(CNCCCNc2cc(=O)c3ccccc3[nH]2)c(C)c1Br; test: Ratio of Kcat to Km for Staphylococcus aureus MetRS V108M mutant in presence of ATP; how it was run: as §3

Row | Protein | Km [1] [µM] | kcat [1] [s⁻¹] | Km [2] [µM] | kcat/Km [3] [M⁻¹ s⁻¹] | Km [4] [µM] | kcat [4] [s⁻¹] | kcat/Km [5] [M⁻¹ s⁻¹] | kcat/Km [6] [M⁻¹ s⁻¹] | Km [7] [µM] | Km [8] [µM] | kcat [8] [s⁻¹] | Km [9] [µM] | kcat [9] [s⁻¹] | kcat/Km [10] [M⁻¹ s⁻¹] | kcat/Km [11] [M⁻¹ s⁻¹] | kcat/Km [12] [M⁻¹ s⁻¹]
1 | Methionine--tRNA ligase (Staphylococcus aureus subsp. aureus MW2), Q8NY00 G223C (protein) MAKETFYITTPIYYPSGNLHIGHAYSTVAGDVIARYKRMQGYDVRYLTGTDEHGQKIQEKAQKAGKTEIEYLDEMIAGIKQLWAKLEISNDDFIRTTEERHKHVVEQVFERLLKQGDIYLGEYEGWYSVPDETYYTESQLVDPQYENGKIIGGKSPDSGHEVELVKEESYFFNISKYTDRLLEFYDQNPDFIQPPSRKNEMINNFIKPGLADLAVSRTSFNWCVHVPSNPKHVVYVWIDALVNYISALGYLSDDESLFNKYWPADIHLMAKEIVRFHSIIWPILLMALDLPLPKKVFAHGWILMKDGKMSKSKGNVVDPNILIDRYGLDATRYYLMRELPFGSDGVFTPEAFVERTNFDLANDLGNLVNRTISMVNKYFDGELPAYQGPLHELDEEMEAMALETVKSYTESMESLQFSVALSTVWKFISRTNKYIDETTPWVLAKDDSQKDMLGNVMAHLVENIRYAAVLLRPFLTHAPKEIFEQLNINNPQFMEFSSLEQYGVLTESIMVTGQPKPIFPRLDSEAEIAYIKESMQPPATEEEKEEIPSKPQIDIKDFDKVEIKAATIINAEHVKKSDKLLKIQVDLDSEQRQIVSGIAKFYTPDDIIGKKVAVVTNLKPAKLMGQKSEGMILSAEKDGVLTLVSLPSAIPNGAVIK | 2.5 | 0.037 | 750 | 15000 | 680 | 10 | 10000 | 13000 | – | – | – | – | – | – | – | –
2 | Methionine--tRNA ligase (Staphylococcus aureus subsp. aureus MW2), Q8NY00 V108M (protein) MAKETFYITTPIYYPSGNLHIGHAYSTVAGDVIARYKRMQGYDVRYLTGTDEHGQKIQEKAQKAGKTEIEYLDEMIAGIKQLWAKLEISNDDFIRTTEERHKHVVEQMFERLLKQGDIYLGEYEGWYSVPDETYYTESQLVDPQYENGKIIGGKSPDSGHEVELVKEESYFFNISKYTDRLLEFYDQNPDFIQPPSRKNEMINNFIKPGLADLAVSRTSFNWGVHVPSNPKHVVYVWIDALVNYISALGYLSDDESLFNKYWPADIHLMAKEIVRFHSIIWPILLMALDLPLPKKVFAHGWILMKDGKMSKSKGNVVDPNILIDRYGLDATRYYLMRELPFGSDGVFTPEAFVERTNFDLANDLGNLVNRTISMVNKYFDGELPAYQGPLHELDEEMEAMALETVKSYTESMESLQFSVALSTVWKFISRTNKYIDETTPWVLAKDDSQKDMLGNVMAHLVENIRYAAVLLRPFLTHAPKEIFEQLNINNPQFMEFSSLEQYGVLTESIMVTGQPKPIFPRLDSEAEIAYIKESMQPPATEEEKEEIPSKPQIDIKDFDKVEIKAATIINAEHVKKSDKLLKIQVDLDSEQRQIVSGIAKFYTPDDIIGKKVAVVTNLKPAKLMGQKSEGMILSAEKDGVLTLVSLPSAIPNGAVIK | – | – | – | – | – | – | – | – | 650 | 3.2 | 0.74 | 140 | 15 | 230000 | 110000 | 23000
